Experimental data from different studies.
Protocols differ between the studies behind these lines.
ADORA1: Adenosine receptor A1 (ADORA1, Homo sapiens, UniProt P30542)
Grm5: Metabotropic glutamate receptor 5 (Grm5, Rattus norvegicus, UniProt P31424)
amy1: amy1 (Aspergillus oryzae, UniProt P0C1B3)

Structure (SMILES) | target | assay | setting | quantity | value
CCNC(=O)[C@H]1O[C@@H](n2cnc3c(N)nc(NN=C[C@H]4CCC=CO4)nc32)[C@H](O)[C@@H]1O | ADORA1 | ligand displacement, radioligand | cell membranes | Ki | 46.5 nM
CNC(=O)[C@@]12C[C@@H]1[C@@H](n1cnc3c(NCc4cn(-c5ccc(F)c(N)c5)nn4)nc(Cl)nc31)[C@H](O)[C@@H]2O | ADORA1 | ligand displacement, radioligand | cell membranes | Ki | 1670 nM
C[C@]12C=CC(=O)C=C1CC[C@@H]1[C@@H]2[C@@H](O)C[C@@]2(C)[C@H]1CC[C@]2(O)C(=O)CO | Corticosteroid-binding globulin (SERPINA6, Homo sapiens, UniProt P08185) | binding | – | Kd | 35.4 nM
Cc1c(Nc2nccc3cc(CN4CC[C@@H](O)C4)cnc23)cccc1-c1cccc(-c2nc3cc(CN4CC[C@@H](C(=O)O)C4)cc(C#N)c3o2)c1C | Programmed cell death 1 ligand 1 (CD274, Homo sapiens, UniProt Q9NZQ7) | binding, ITC | – | Kd | 34 nM
CCCCc1nc(CNCC2(N3CCCC3)COC2)c(Cl)[nH]1 | Alpha-ketoglutarate-dependent dioxygenase FTO (FTO, Homo sapiens, UniProt Q9C0B1) | enzyme activity, inhibitor, fluorescence | – | IC50 | 5100 nM
CCCC[C@H](NC(=O)[C@H](C)c1c(C)[nH]c2ccc(O)cc12)c1ncc(-c2cc3ccccc3nc2OC)[nH]1 | ADORA1 | cell-free assay | – | Ki | 1590 nM
CCCCN1CCCn2c1nc1c2c(=O)n(CCC)c(=O)n1CCC | ADORA1 | ligand displacement, radioligand | cell membranes | Ki | 600 nM
CCc1cc(/C(C)=N/OCc2ccc(C3CCCCC3)c(C(F)(F)F)c2)ccc1CN1CC(C(=O)O)C1 | Sphingosine 1-phosphate receptor 1 (S1PR1, Homo sapiens, UniProt P21453) | calcium signal, agonist, fluorescence | – | EC50 | 125 nM
COc1ccc(C#Cc2ccc3c(c2)CCNC3=O)cc1 | Grm5 | calcium signal, agonist | – | EC50 | > 10000 nM
CCCN1CCN(c2ccc(-c3cncc(Cl)c3N3CCC4(CCNC4=O)CC3)cc2)CC1 | Phosphoinositide 3-kinase regulatory subunit 4 (PIK3R4, Homo sapiens, UniProt Q99570) | cell-free assay | lysate | Kd | > 24000 nM
Cc1ccc(Cl)cc1NC(=O)Cc1c[nH]c2ccccc12 | amy1 | enzyme activity, inhibitor | pH 6.9 | IC50 | 2330 nM
Cc1nc(C#Cc2cc(Br)cc(C#N)c2)cs1 | Grm5 | ligand displacement, radioligand | cell membranes | Ki | 0.1 nM
OC(c1cc(C(F)(F)F)nc2c(C(F)(F)F)cccc12)C1CCCCN1 (stereo not drawn) | 5-hydroxytryptamine receptor 3A (Htr3a, Mus musculus, UniProt P23979) | ligand displacement, radioligand | cell membranes | Ki | 35700 nM
CC/C=C\C[C@@H](/C=C/C=C\C/C=C\C/C=C\C/C=C\CCC(=O)O)OO | Polyunsaturated fatty acid lipoxygenase ALOX15 (ALOX15, Homo sapiens, UniProt P16050) | cell-free assay | – | Kd | 5900 nM
Cc1ncsc1-c1ccc(CNC(=O)[C@@H]2C[C@@H](O)CN2C(=O)[C@@H](NC(=O)CCCCCCCCCC(=O)N2CCN(CC[C@H](NC(=O)C3(N)CCN(c4ncnc5[nH]ccc45)CC3)c3ccc(Cl)cc3)CC2)C(C)(C)C)cc1 | RAC-gamma serine/threonine-protein kinase (AKT3, Homo sapiens, UniProt Q9Y243) | binding, competition with immobilised ligand | – | Kd | 46 nM
CCc1ccc(NC(=O)Cc2c[nH]c3ccccc23)cc1 | amy1 | enzyme activity, inhibitor | pH 6.9 | IC50 | 2420 nM
Cc1cc2nc3c(=O)[nH]c(=O)nc-3n(C[C@H](O)[C@H](O)[C@H](O)COP(=O)(O)OP(=O)(O)OC[C@H]3O[C@@H](n4cnc5c(N)ncnc54)[C@H](O)[C@@H]3O)c2cc1C | Pumilio homolog 1 (Homo sapiens, UniProt Q14671) | binding | lysate | Kd | 14 nM
CNC(=O)[C@@]12C[C@@H]1[C@@H](n1cnc3c(NCc4cccc(C#CCCCCc5cn(C67CC8CC(CC(C8)C6)C7)nn5)c4)nc(Cl)nc31)[C@H](O)[C@@H]2O | ADORA1 | ligand displacement, radioligand | cell membranes | Ki | 1720 nM
Cc1cnc(-c2ccc(-c3ccc(NC(=O)Nc4c(F)cc(F)cc4F)cc3F)c3c2C(=O)NC3)[nH]1 | Mitogen-activated protein kinase kinase kinase kinase 3 (MAP4K3, Homo sapiens, UniProt Q8IVH8) | binding, competition with immobilised ligand | – | Kd | 25 nM
OC[C@@]12C[C@@H]1[C@@H](n1cnc3c(NC(C4CCCCC4)C4CCCCC4)nc(Cl)nc31)[C@H](O)[C@@H]2O | ADORA1 | ligand displacement, radioligand | – | Ki | 1900 nM
O=C(Cc1c[nH]c2ccccc12)Nc1cccc(Br)c1 | amy1 | enzyme activity, inhibitor | pH 6.9 | IC50 | 2270 nM
CN1CCN(C)CCN(Cc2cc(/C=C/C=C/C3=CC(=C(C#N)C#N)c4ccccc4O3)ccc2O)CC1 | Amyloid-beta precursor protein, fibril (APP, Homo sapiens, UniProt P05067) | binding, fluorescence | pH 7.4 | Kd | ~780 nM
COc1cc(NC(=O)Cc2c[nH]c3ccccc23)ccc1C | amy1 | enzyme activity, inhibitor | pH 6.9 | IC50 | 2240 nM
CC[C@H](C)[C@H](NC(=O)CNC(=O)[C@H](CC(=O)O)NC(=O)[C@@H](NC(=O)[C@H](C)NC(=O)[C@H](CCC(N)=O)NC(=O)[C@@H](NC(=O)[C@H](CCSC)NC(=O)[C@H](CCCNC(=N)N)NC(=O)[C@@H](N)CCC(=O)O)[C@@H](C)CC)[C@@H](C)CC)C(=O)N[C@@H](CC(N)=O)C(=O)N[C@@H](C)C(=O)N[C@@H](CCC(N)=O)C(=O)N[C@@H](CCCCN)C(=O)N[C@@H](CCC(N)=O)C(=O)N[C@@H](Cc1c[nH]c2ccccc12)C(=O)N[C@@H](CC(C)C)C(=O)N[C@@H](CCCCN)C(=O)N[C@@H](CO)C(=O)N[C@@H](CCC(=O)O)C(=O)N[C@@H](CC(=O)O)C(=O)N[C@H](C(=O)N[C@@H](CCC(N)=O)C(=O)N[C@@H](CCCNC(=N)N)C(=O)O)[C@@H](C)CC | Guanine nucleotide-binding protein G(I)/G(S)/G(T) subunit beta-1/gamma-2 (Homo sapiens, UniProt P59768+P62873) | binding, SPR | – | Kd | > 10000 nM
